Only some compounds are listed: those with a hit (about 2% of all), similar ones and a draw of the others.
HCV NS3 hel inh = blocks Hepatitis C virus NS3 helicase unwinding | NS3 helicase DNA unwinding, Cy5 molecular beacon fluorescence | inhibition, % at 10.9 µM | hit rate 0.56% among 290,000;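 active means inhibition above the mean of all tested compounds plus 3 SD, set per campaign, cut at about 35% in these data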
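Assay system: hepatitis C virus NS3 helicase domain fragment enzyme. Also added: annealed dual-labelled DNA beacon duplex, ATP-started. Timing: 1 h reaction at 25 °C, ATP-initiated. Technique: Cy5 fluorescence at 0 and 60 min, beacon hairpin quenching. Evaluation: % inhibition of unwinding. Replication: one well per compound.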
core dimer inh = HCV core protein dimerization inhibition | TR-FRET GST/Flag-core106 dimerization, 1536-well | inhibition, % at 5 µM | hit rate 0.33% among 300,000 | AID 1899;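 active means inhibition above the mean of all tested compounds plus 3 SD, set per screening campaign, cut at about 45% in these data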
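System: GST/Flag-tagged HCV core106 proteins. Incubation: compound-protein-antibody incubation 4 h at 22.5 °C. Technique: HTRF with 340 nm excitation, 617/671 nm emission. Medium: KF-containing HEPES buffer, pH 7.45, DTT, CHAPS, BSA. Read-out: inhibition (%) from 671 over 617 nm ratio. Also added: Eu(K)-anti-GST 90 ng/mL plus XL665-anti-Flag 1 µg/mL.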
eIF4H inh = inhibitors of RNA binding by human eIF4H. AID 2012. eIF4H fluorescence polarization binding assay. hit rate 0.94% among 290,000. inhibition, % at 35 µM;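 further: calls also rest on retests at 20 µM and on dose response follow-up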
DNA FID counter = counter-screen for HCV NS3 helicase inhibitors: DNA intercalator displacement | AID 1845 | DNA fluorescent intercalator displacement, fluorescence | inhibition, % at 7.9 µM | hit rate 0.17% among 290,000; in the data active means inhibition above about 37%;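 further: higher means more ethidium bromide displaced from hairpin DNA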
PABP FP inh = PABP-poly(A) binding inhibition | inhibition, % at 35 µM | hit rate 1% among 290,000 | PABP-poly(A) RNA binding, fluorescence polarization | P11940;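 further: calls also rest on retests at 20 µM and on dose response follow-up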
PABP1 MLLE inh = blocks PAM2 peptide binding to the PABP1 MLLE domain; GST-MLLE / FITC-PAM2 fluorescence polarization; P11940; inhibition, % at 20 µM; hit rate 0.36% among 360,000; in the data active means inhibition above about 35%, passing the limit was not always enough
A number is an active result; . = inactive; ? = inconclusive; / = no result shown; + = active, no number; ! = not confirmed by another sample. Unless noted, how the calls were made is not given here.

SMILES | HCV NS3 hel inh | core dimer inh | eIF4H inh | DNA FID counter | PABP FP inh | PABP1 MLLE inh
NC(=O)NOCc1c(F)cccc1Cl | . | . | . | . | 53.6 | .
O=C(O)/C(=C/c1ccco1)NC(=O)c1ccccc1 | . | . | 72 | . | 120 | .
O=C(Nc1cccc2cccnc12)c1csc([C@@H]2O[C@H](CO)[C@H](O)[C@H](O)[C@H]2O)n1 | / | / | / | / | / | .
CCCCC1=CC2=CC(=O)C(C)(OC(=O)CC)C(=O)C2=CN1CCCCO (stereo unspecified) | / | . | . | / | . | 44.6
Cc1cc(C)c2c(n1)sc1c(O)cc(=O)[nH]c12 | . | . | . | . | . | .
COc1ccc(C2C(C#N)=C(N)SC(N)=C2C#N)cc1OC | . | 61 | ? | . | ? | .
O=C(Cc1coc2cc(O)ccc12)N1CCN(S(=O)(=O)c2ccc(Br)cc2)CC1 | / | / | / | / | / | .
N#CC(C#N)=Cc1cccn1-c1ccc(C(=O)O)cc1 | . | . | 87 | . | . | .
COc1ccc(C2(C)NC(=O)N(CC(=O)NC(C)c3ccc(CC(C)C)cc3)C2=O)cc1 (stereo unspecified) | . | . | . | . | . | .
COc1ccc2nc3cc(Cl)ccc3c(Nc3cc(CN4CCCC4)c(O)c(CN4CCCC4)c3)c2n1 | . | . | . | 103 | ? | .
C=CCCC(=O)N1C[C@H]2CON(C)[C@H]2C[C@H]1c1cccc(Oc2ccccc2)c1 | / | / | / | / | / | .
CCOc1ccccc1CNC(=O)c1cc2occc2n1C | . | . | ? | . | 83.3 | .
COc1cc(/C=C2\SC(=S)N(c3cccnc3)C2=O)ccc1O | . | . | 71.4 | . | . | .
N#CC1=C(N)SC(N)=C(C#N)C1c1cccc(O)c1 | . | . | 74 | . | 73 | .
CC1CN(c2ccc([N+](=O)[O-])c(NCCOc3ccccc3)c2)CC(C)N1 (stereo unspecified) | . | . | . | . | . | .
O=C(N/N=C/c1ccc(-c2ccc(Cl)c(C(=O)O)c2)o1)c1cc2c(ccc3ccccc32)o1 | . | . | 76.5 | . | 76.1 | .
COc1ccccc1CN1CCC(CNS(=O)(=O)c2cc(-c3onc(C)c3C)ccc2OC)CC1 | . | . | . | 44.5 | . | .
Cc1ccc(C(=O)CSc2nc(C(C)C)nc3ccccc23)cc1 | . | . | . | . | . | .
CN1/C(=N\O)c2cccc3cccc1c23 | . | . | . | . | . | .
CCCCC(=O)Nc1ccc(NC(=S)NC(=O)CC(C)C)cc1OC | . | . | + | . | 74.7 | .
O=c1c2ccccc2nc2ccc(NCc3ccco3)nn12 | . | . | . | . | 75.6 | .
CCC(C(=O)O)N1C(=O)/C(=C/c2cccn2C)SC1=S (stereo unspecified) | . | . | ? | . | . | .
O=C(/C=C/c1ccco1)Nc1ccccc1N1CCCC1 | . | . | . | . | . | .
C/C=C/C(=O)Nc1cccc(C2=NOC3(C2)C[C@H](C(N)=O)N(C(=O)/C=C/C)C3)c1 (stereo partly specified) | / | . | . | / | . | .
COc1ccc(/C=N/NC(=O)CCN2CCN(c3ccccc3)CC2)c(OC)c1OC | . | . | . | . | . | .
SMILES | HCV NS3 hel inh | core dimer inh | eIF4H inh | DNA FID counter | PABP FP inh | PABP1 MLLE inh
CCc1ccc(NC(=O)c2ccc3c(c2)C(=O)N(Cc2ccco2)C3=O)cc1 | . | 56 | 57 | . | 4.4 | .
CC(C)c1ccc(N2C(=O)CC(Sc3ncccn3)C2=O)cc1 (stereo unspecified) | . | / | . | . | . | 38.5
O=C(O)c1cc(Cl)c2c(c1)[C@@H]1C=CC[C@@H]1[C@H](c1ccc(S(=O)(=O)N3CCOCC3)cc1)N2 | . | . | 74 | . | 4.1 | .
O=[N+]([O-])c1ccc(C2Nc3cccc4cccc(c34)N2)cc1 | . | . | 97.3 | . | 87.2 | .
CNc1sc(C(=O)c2ccccc2F)c(N)c1-c1nc2ccccc2s1 | . | . | . | . | . | 41
Cc1cc(C)n2nc(C(=O)OCC(=O)NCc3ccc(F)cc3)nc2n1 | / | / | / | / | / | .
NC(=O)N1c2ccccc2CC(=O)c2ccccc21 | . | . | 71! | . | 21! | 61
COc1ccc(N2CCN(CC(=O)Nc3c(C)cccc3C)CC2)cc1 | / | / | / | / | / | .
CCOC(=O)Cc1csc(NC(=O)c2csc(C)c2)n1 | . | . | . | . | . | .
Oc1c(C=NCc2ccccc2)sc2ccccc12 | . | . | . | . | . | 42

Screens: PubChem BioAssay, several laboratories
